Assay results reported in ChEMBL document CHEMBL4837227, “Discovery and development of 2-aminobenzimidazoles as potent antimalarials” (Eur J Med Chem, 2021).
Converted amounts (≈) assume the structure as drawn. One block for each compound: values may come before it. The source made the active and inactive calls. The calls are words filed in the database; no cut-off is given here.

Key:
Plasmodium falciparum [1] = assay: Antimalarial activity against Plasmodium falciparum 3D7 assessed as reduction in parasite growth measured after 72 hrs by Monash assay based fluorescence analysis; type: functional, organism-based; details: 3D7, 72 h
Summary of the method: (§1)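 Asynchronous P. falciparum cultures were grown continuously in complete RPMI with 25 mM HEPES, 0.5% Albumax II, 0.37 mM hypoxanthine and 2.0 g/l bicarbonate. They were exposed to serially diluted compound for 72 h. Controls were DMSO (0.01%) and a reference positive control. Fluorescence was read after 2 h in the dark at room temperature. IC50 is mean SEM from technical duplicate or triplicate, at least three biological replicates.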

[2] = system: Plasmodium falciparum 3D7; assay: (§2) Binding affinity to Plasmodium falciparum 3D7 AMA1 (104 to 438 residues) expressed in Escherichia coli BL21(DE3) by surface plasmon resonance assay
[3] = as §2
Plasmodium falciparum [4] = assay: Antimalarial activity against synchronous ring stage of Plasmodium falciparum 3D7 assessed as parasite growth inhibition incubated for 72 hrs by Griffith assay based fluorescence analysis; type: functional, organism-based; details: 3D7, 72 h
Summary of the method: (§3)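 22-point dose-response, 3 per log, final 40 µM top, 0.4% DMSO. 72 h at 37 °C under 90% N2/5% CO2/5% O2. DAPI stain, confocal imaging. IC50 from 4-parameter fit normalised to in-plate puromycin and DMSO controls.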

Plasmodium falciparum [5] = assay: Antimalarial activity against synchronous ring stage of Plasmodium falciparum Dd2 assessed as parasite growth inhibition incubated for 72 hrs by Griffith assay based fluorescence analysis; type: functional, organism-based; details: Dd2, 72 h; summary of the method: as §3
[6] = Selectivity index, ratio of IC50 for antimalarial activity against Plasmodium falciparum Dd2 to IC50 of antimalarial activity against Plasmodium falciparum 3D7; type: functional
Plasmodium falciparum [7] = assay: Antimalarial activity against artemisinin-resistant Plasmodium falciparum Cam3.II^C580Y expressing K13 mutant assessed as reduction in parasite growth measured after 72 hrs by Monash assay based fluorescence analysis; type: functional, organism-based
Summary of the method: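 Asynchronous culture, 72 h compound exposure. Compounds prepared at […] (twice the top concentration) in complete RPMI (25 mM HEPES, 0.5% Albumax II, 0.37 mM hypoxanthine, sodium bicarbonate), then serially diluted. Fluorescence read after 2 h room-temperature dark incubation. Negative control 0.01% DMSO. IC50 as mean SEM, n ≥ 3 biological replicates, each in technical duplicate or triplicate.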

Plasmodium falciparum [8] = assay: Antimalarial activity against artemisinin-sensitive Plasmodium falciparum Cam3.II^rev expressing wild type K13 assessed as reduction in parasite growth measured after 72 hrs by Monash assay based fluorescence analysis; type: functional, organism-based; summary of the method: as §1
Plasmodium falciparum [9] = assay: Antiplasmodial activity against PfATP4 inhibitor SJ557733-resistant Plasmodium falciparum Dd2 assessed as reduction in parasite growth incubated for 72 hrs by Griffith assay based fluorescence analysis; type: functional, organism-based; details: Dd2, 72 h; summary of the method: as §3
Plasmodium falciparum [10] = assay: Selectivity index, ratio of IC50 for antimalarial activity against PfATP4 inhibitor SJ557733-resistant Plasmodium falciparum Dd2 to IC50 of antimalarial activity against Plasmodium falciparum Dd2; type: functional
[11] = Selectivity index, ratio of IC50 for cytotoxicity against human HEK293 cells to antiplasmodial activity against Plasmodium falciparum 3D7; type: toxicity, cell-based; details: read-out: Ratio IC50
[12] = Kinetic solubility of the compound at pH 2 measured after 30 mins by nephelometry; type: physicochemical; details: buffer, read-out: Kinetic_solubility
Summary of the method: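 Compound in DMSO was spiked into 0.01 M HCl (pH ~2.0) at a final DMSO of 1%. After 30 min, nephelometry gave a solubility range.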

[13] = Metabolic stability in mouse liver microsomes assessed as half-life at 1 uM measured for 60 mins in presence of NADPH regenerating system by LC-MS analysis; type: ADME, Microsome
Summary of the method: (§4)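 Compound was incubated at 37 °C with liver microsomes at 0.4 mg/mL protein. The reaction was started with an NADPH-regenerating system and quenched at time points over 60 min with acetonitrile containing diazepam as internal standard. No-NADPH controls were quenched at 2, 30 and 60 min.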

[14] = Metabolic stability in human liver microsomes assessed as half-life at 1 uM measured for 60 mins in presence of NADPH regenerating system by LC-MS analysis; type: ADME, Microsome; summary of the method: as §4
[15] = Metabolic stability in mouse liver microsomes assessed as intrinsic clearance at 1 uM measured per mg protein for 60 mins in presence of NADPH regenerating system by LC-MS analysis; type: ADME, Microsome; details: read-out: CLH; summary of the method: as §4
[16] = Metabolic stability in human liver microsomes assessed as intrinsic clearance at 1 uM measured per mg protein after 60 mins in presence of NADPH regenerating system by LC-MS analysis; type: ADME, Microsome; details: read-out: CLH; summary of the method: as §4
[17] = Kinetic solubility of the compound at pH 6.5 measured after 30 mins by nephelometry; details: buffer, read-out: Kinetic_solubility
HEK293 = assay: Cytotoxicity against human HEK293 cells assessed as reduction in cell viability at 50 uM measured after 24 hrs by MTT assay; details: hek293, 24 h

Compound: Nc1nc2ccccc2n1-c1cccc(Cl)c1O
IC50 (Plasmodium falciparum [1]): > 500 nM

Compound: Oc1ccccc1-n1c(NC2CCCCC2)nc2ccccc21
IC50 (Plasmodium falciparum [1]): 333 nM

Activity [2]: inactive
Compound: Nc1ccccc1-n1c(N)nc2ccccc21
IC50 (Plasmodium falciparum [1]): > 500 nM

Compound: Nc1cc(N)cc(-c2nc3ccccc3[nH]2)c1
Kd [3]: 100000 nM

Compound: Nc1nc2cccnc2n1-c1ccccc1O
IC50 (Plasmodium falciparum [1]): > 500 nM

Compound: Nc1nc2ccccc2n1-c1c(O)cccc1F
IC50 (Plasmodium falciparum [1]): 321 nM

Compound: CC(C)CNc1nc2ccccc2n1-c1ccccc1O
IC50 (Plasmodium falciparum [1]): 356 nM

Activity [2]: inactive
Compound: Nc1ccc(-n2c(N)nc3ccccc32)cc1
IC50 (Plasmodium falciparum [1]): > 500 nM

Compound: C[C@H]1[C@@H](O)O[C@@H]2O[C@@]3(C)CC[C@H]4[C@H](C)CC[C@@H]1[C@@]24OO3 [ARTENIMOL]
IC50 (Plasmodium falciparum [1]): 2 nM
IC50 (Plasmodium falciparum [4]): 0.4 nM
IC50 (Plasmodium falciparum [5]): 0.6 nM
Ratio IC50 [6]: 1.3

Compound: Nc1nc2ccccc2n1-c1ccc(F)cc1O
IC50 (Plasmodium falciparum [1]): 188 nM

Compound: Nc1nccnc1-c1ccccc1O
IC50 (Plasmodium falciparum [1]): > 500 nM

Compound: Nc1nc2ccccc2n1-c1cnccc1O
IC50 (Plasmodium falciparum [1]): > 500 nM

Activity [2]: inactive
Compound: COc1ccccc1-n1c(N)nc2ccccc21
IC50 (Plasmodium falciparum [1]): > 500 nM

Compound: Cc1ccc(-n2c(N)nc3ccccc32)c(O)c1
IC50 (Plasmodium falciparum [1]): 42 nM
IC50 (Plasmodium falciparum [4]): 13.5 nM
IC50 (Plasmodium falciparum [5]): 31.7 nM
Ratio IC50 [6]: 2.3
IC50 (Plasmodium falciparum [7]): 81 nM
IC50 (Plasmodium falciparum [8]): 140 nM
IC50 (Plasmodium falciparum [9]): 17.5 nM
Ratio IC50 (Plasmodium falciparum [10]): 0.5
selectivity ratio [11]: > 1000
solubility kinetic at 0.5 h [12]: > 100 µg/mL
half-life at 1 µM [13]: 0.3 h
half-life at 1 µM [14]: 2.7 h
microsomal CLint at 1 µM [15]: 97 µL/min/mg
microsomal CLint at 1 µM [16]: 11 µL/min/mg
solubility kinetic at 0.5 h [17]: 25 µg/mL (≈ 104 µM)
Activity (HEK293): Non-Toxic

Compound: Nc1nc2ccccc2n1-c1ncccc1O
IC50 (Plasmodium falciparum [1]): > 500 nM

Compound: Cc1ccc(O)c(-n2c(N)nc3ccccc32)c1
IC50 (Plasmodium falciparum [1]): 56 nM

Compound: CCc1nc(N)nc(N)c1-c1ccc(Cl)cc1 [PYRIMETHAMINE]
IC50 (Plasmodium falciparum [4]): 4.7 nM
IC50 (Plasmodium falciparum [5]): > 40000 nM
Ratio IC50 [6]: > 8000

Compound: Nc1nc2ccccc2n1-c1ccc(Cl)cc1O
IC50 (Plasmodium falciparum [1]): 164 nM

Compound: CCCCNc1nc2ccccc2n1-c1ccccc1O
IC50 (Plasmodium falciparum [1]): 278 nM

Compound: Nc1nc2ccccc2n1-c1cccnc1O
IC50 (Plasmodium falciparum [1]): > 500 nM

Compound: Nc1nc2ccccc2n1-c1c(O)cccc1Cl
IC50 (Plasmodium falciparum [1]): > 500 nM

Activity [2]: inactive
Compound: COc1ccc(-n2c(N)nc3ccccc32)cc1
IC50 (Plasmodium falciparum [1]): > 500 nM

Compound: COc1ccc(C[C@H](N)C(=O)N[C@H]2[C@@H](O)[C@H](n3cnc4c(N(C)C)ncnc43)O[C@@H]2CO)cc1 [PUROMYCIN]
IC50 (Plasmodium falciparum [4]): 149 nM
IC50 (Plasmodium falciparum [5]): 114 nM
Ratio IC50 [6]: 0.8

Compound: Nc1nc2ccccc2n1-c1cccc(F)c1O
IC50 (Plasmodium falciparum [1]): > 500 nM

Compound: Nc1nc2ccccc2n1-c1cc(F)ccc1O
IC50 (Plasmodium falciparum [1]): 90 nM

Compound: Nc1ncccc1-c1ccccc1O
IC50 (Plasmodium falciparum [1]): > 500 nM

Compound: Oc1ccccc1-n1c(NCC2CC2)nc2ccccc21
IC50 (Plasmodium falciparum [1]): > 500 nM

Activity [2]: inactive
Compound: COc1cccc(-n2c(N)nc3ccccc32)c1
IC50 (Plasmodium falciparum [1]): > 500 nM

Compound: CC(C)Nc1nc2ccccc2n1-c1ccccc1O
IC50 (Plasmodium falciparum [1]): > 500 nM

Compound: Nc1nc2ccccc2n1-c1cc(Cl)ccc1O
IC50 (Plasmodium falciparum [1]): 162 nM

Compound: Nc1nc2ccccc2n1-c1ccc2cccnc2c1O
IC50 (Plasmodium falciparum [1]): > 500 nM

Activity [2]: inactive
Compound: Nc1nc2ccccc2n1-c1ccc(O)cc1
IC50 (Plasmodium falciparum [1]): > 500 nM
